Test results published in ChEMBL document CHEMBL2417442, “Modulation of αvβ₃- and α₅β₁-integrin-mediated adhesion by dehydro-β-amino acids containing peptidomimetics” (Eur J Med Chem, 2013).
Activity calls are given as the source filed them. No cut-off for these calls is given here.

What was measured:
Integrin alpha-V/beta-3 [1] = target: T1, Integrin alpha-V/beta-3 (Homo sapiens, UniProt P05106+P06756); assay: Inhibition of alphaVbeta3 integrin in human DAOY cells assessed as inhibition of fibronectin-induced ERK1/2 phosphorylation at 10 uM incubated for 30 mins prior to fibronectin challenge measured after 90 mins by Western blotting analysis; format: cell-based
Outline: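 DAOY medulloblastoma cells serum-starved 16 h in DMEM, detached, then given compound at 10 µM for 30 min. Plated 90 min on fibronectin (10 µg/ml)-coated, BSA-blocked plates; suspension cells as control. Lysed with phosphatase inhibitors, separated on 12% SDS-PAGE and immunoblotted for phospho-ERK1/2 and total ERK1/2.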

Integrin alpha-V/beta-3 [2] = target: T1, Integrin alpha-V/beta-3; assay: Inhibition of alphaVbeta3 integrin-mediated human DAOY cell adhesion to fibronectin incubated for 30 mins before plating measured after 1 hr; format: protein-complex assay
Outline: (§1)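 Cells pre-incubated with a range of compound concentrations for 30 min at room temperature. Then 50000 cells/well plated on fibronectin (10 µg/mL) coated overnight at 4°C and left 1 h at room temperature. After PBS washes, adherent cells were quantified by hexosaminidase activity: 4-nitrophenyl-N-acetyl-β-D-glucosaminide in citrate buffer pH 5 with Triton X-100, stopped with glycine/EDTA pH 10.4, read at 405 nm. Quadruplicates, at least three repeats; IC50 fitted.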

Integrin alpha-5/beta-1 [3] = target: T2, Integrin alpha-5/beta-1 (Homo sapiens, UniProt P05556+P08648); assay: Inhibition of alpha5beta1 integrin-mediated human K562 cell adhesion to fibronectin incubated for 30 mins before plating measured after 1 hr; format: protein-complex assay; outline: as §1
Target sequence in this assay (P05556 21-798 limits assumed): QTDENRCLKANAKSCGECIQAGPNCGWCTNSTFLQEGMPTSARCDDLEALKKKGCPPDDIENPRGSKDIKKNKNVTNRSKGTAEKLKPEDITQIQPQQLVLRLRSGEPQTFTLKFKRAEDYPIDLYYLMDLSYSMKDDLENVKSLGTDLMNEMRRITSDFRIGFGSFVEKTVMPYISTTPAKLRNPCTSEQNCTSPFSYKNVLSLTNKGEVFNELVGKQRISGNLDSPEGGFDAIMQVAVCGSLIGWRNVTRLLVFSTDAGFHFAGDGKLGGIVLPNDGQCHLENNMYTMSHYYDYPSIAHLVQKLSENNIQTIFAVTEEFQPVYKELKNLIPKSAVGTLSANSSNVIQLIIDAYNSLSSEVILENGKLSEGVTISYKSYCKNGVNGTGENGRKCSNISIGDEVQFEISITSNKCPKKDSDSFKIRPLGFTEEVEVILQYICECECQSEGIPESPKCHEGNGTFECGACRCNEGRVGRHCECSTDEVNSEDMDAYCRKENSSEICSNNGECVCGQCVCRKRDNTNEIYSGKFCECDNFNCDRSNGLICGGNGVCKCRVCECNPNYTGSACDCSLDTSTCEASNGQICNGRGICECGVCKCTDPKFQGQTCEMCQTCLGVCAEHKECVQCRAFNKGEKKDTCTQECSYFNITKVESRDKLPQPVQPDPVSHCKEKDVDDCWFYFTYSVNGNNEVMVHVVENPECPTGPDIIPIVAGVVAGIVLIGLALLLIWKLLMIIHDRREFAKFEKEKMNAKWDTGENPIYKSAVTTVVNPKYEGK
Target sequence in this assay (P08648 42-894 limits assumed): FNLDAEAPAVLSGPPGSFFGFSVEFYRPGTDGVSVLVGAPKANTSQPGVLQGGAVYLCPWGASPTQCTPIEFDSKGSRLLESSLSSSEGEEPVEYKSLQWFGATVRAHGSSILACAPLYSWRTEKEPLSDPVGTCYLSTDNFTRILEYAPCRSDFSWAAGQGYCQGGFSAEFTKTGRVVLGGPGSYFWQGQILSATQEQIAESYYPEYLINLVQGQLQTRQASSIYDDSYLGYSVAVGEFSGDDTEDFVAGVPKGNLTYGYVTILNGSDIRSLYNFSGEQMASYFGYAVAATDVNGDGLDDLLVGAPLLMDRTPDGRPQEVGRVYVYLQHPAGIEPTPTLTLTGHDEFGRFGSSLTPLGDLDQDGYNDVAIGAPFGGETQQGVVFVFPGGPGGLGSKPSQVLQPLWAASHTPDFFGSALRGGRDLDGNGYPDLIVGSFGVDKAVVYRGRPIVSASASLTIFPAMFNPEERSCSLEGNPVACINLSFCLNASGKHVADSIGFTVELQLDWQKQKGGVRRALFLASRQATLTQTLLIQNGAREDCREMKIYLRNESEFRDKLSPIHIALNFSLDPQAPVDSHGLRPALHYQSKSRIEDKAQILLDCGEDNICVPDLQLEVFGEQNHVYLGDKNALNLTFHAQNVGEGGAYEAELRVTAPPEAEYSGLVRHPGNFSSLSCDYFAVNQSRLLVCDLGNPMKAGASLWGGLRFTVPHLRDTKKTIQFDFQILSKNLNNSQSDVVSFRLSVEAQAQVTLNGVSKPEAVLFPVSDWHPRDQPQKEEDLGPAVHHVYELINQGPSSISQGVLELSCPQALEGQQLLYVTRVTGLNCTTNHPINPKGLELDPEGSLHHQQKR
Target sequence in this assay (P08648 895-1049 limits assumed): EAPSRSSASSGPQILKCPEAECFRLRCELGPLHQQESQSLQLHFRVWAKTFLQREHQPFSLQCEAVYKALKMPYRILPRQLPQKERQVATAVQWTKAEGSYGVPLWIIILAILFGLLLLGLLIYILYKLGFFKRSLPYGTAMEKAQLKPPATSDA

Integrin alpha-5/beta-1 [4] = target: T2, Integrin alpha-5/beta-1; assay: Inhibition of alpha5beta1 integrin in human K562 cells assessed as inhibition of fibronectin-induced ERK1/2 phosphorylation at 10 uM incubated for 60 mins prior to fibronectin challenge measured after 60 mins by Western blotting analysis; format: cell-based
Outline: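 K562 cells, PMA-differentiated (25 ng/mL for 40 h), then serum-starved 16 h in RPMI-1640 with 1% FBS. Compound at 10 µM for 60 min in suspension, then plated 60 min on fibronectin (10 µg/ml)-coated, 1% BSA-blocked plates. Suspension cells served as control and PMA 65 nM as positive control. Lysates run on 12% SDS-PAGE and blotted for phospho- and total ERK1/2. pERK normalized to total ERK by densitometry; mean ± SEM, n=6.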

Integrin alpha-V/beta-3 [5] = target: T1, Integrin alpha-V/beta-3; assay: Inhibition of alphaVbeta3 integrin-mediated human SK-MEL-24 cell adhesion to fibronectin incubated for 30 mins before plating measured after 1 hr; format: protein-complex assay; outline: as §1
Target sequence in this assay (P05106 27-788 limits assumed): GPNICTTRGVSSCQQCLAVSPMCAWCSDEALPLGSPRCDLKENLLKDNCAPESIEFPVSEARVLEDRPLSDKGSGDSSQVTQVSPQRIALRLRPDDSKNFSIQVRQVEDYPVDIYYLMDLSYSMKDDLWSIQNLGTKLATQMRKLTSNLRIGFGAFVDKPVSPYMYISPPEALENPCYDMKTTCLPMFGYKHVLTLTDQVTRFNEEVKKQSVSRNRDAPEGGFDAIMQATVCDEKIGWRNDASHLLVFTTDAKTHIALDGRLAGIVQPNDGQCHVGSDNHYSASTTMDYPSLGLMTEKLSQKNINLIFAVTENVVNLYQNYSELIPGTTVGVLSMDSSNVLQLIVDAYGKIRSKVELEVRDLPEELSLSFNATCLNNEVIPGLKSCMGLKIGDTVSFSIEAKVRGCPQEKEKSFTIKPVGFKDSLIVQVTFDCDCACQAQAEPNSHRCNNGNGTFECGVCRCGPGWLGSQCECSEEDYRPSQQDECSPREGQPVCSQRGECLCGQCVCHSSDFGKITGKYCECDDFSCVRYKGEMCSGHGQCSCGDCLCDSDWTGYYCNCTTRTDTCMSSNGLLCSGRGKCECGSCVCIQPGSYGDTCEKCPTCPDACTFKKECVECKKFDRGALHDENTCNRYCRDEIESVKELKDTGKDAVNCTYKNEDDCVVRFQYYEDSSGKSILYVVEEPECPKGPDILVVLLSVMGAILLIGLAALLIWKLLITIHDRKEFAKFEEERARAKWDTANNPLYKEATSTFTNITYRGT
Target sequence in this assay (P06756 31-889 limits assumed): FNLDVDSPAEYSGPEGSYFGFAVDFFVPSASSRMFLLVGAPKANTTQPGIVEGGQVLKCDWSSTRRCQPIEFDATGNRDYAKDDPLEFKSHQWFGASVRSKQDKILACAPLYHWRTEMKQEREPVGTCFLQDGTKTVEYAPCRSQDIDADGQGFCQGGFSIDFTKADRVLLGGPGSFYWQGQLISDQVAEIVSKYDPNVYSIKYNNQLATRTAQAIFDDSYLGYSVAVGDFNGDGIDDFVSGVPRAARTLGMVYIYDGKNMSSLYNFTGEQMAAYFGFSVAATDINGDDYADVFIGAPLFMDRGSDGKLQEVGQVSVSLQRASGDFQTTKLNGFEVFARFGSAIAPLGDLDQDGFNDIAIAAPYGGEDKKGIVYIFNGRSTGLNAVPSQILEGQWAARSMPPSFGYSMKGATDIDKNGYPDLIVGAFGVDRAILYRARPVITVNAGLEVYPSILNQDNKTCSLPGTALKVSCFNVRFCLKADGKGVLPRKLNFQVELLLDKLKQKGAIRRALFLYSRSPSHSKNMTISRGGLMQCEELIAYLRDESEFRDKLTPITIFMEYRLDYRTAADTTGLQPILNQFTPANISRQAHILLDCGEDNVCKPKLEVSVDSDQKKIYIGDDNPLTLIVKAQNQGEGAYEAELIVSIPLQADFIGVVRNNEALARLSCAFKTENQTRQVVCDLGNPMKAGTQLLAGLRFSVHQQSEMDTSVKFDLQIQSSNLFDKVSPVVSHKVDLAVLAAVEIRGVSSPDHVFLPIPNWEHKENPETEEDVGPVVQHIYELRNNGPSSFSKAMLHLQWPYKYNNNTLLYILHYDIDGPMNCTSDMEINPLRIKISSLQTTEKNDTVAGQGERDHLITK
Target sequence in this assay (P06756 891-1048 limits assumed): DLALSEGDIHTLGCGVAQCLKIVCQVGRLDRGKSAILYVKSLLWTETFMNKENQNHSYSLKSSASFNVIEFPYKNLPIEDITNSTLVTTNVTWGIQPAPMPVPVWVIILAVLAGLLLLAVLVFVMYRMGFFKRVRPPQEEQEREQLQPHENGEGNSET

Compound | inhibition (Integrin alpha-V/beta-3 [1]) | inhibition (Integrin alpha-V/beta-3 [2]) | IC50 (Integrin alpha-5/beta-1 [3]) [nM] | inhibition (Integrin alpha-5/beta-1 [4]) | IC50 (Integrin alpha-V/beta-3 [5]) [nM]
H-GRGDNP-OH |  |  | > 100000 |  | 230
C/C=C(\C(=O)O)C(NCc1ccc(N)cc1)C(C)C (configuration not stated) |  |  | 9800 |  | 1490
C/C=C1\C(=O)N(CC(=O)O)C(=O)N(Cc2ccc(NC(=O)CN)cc2)C1C(C)C (configuration not stated) |  |  | > 100000 |  | > 100000
C/C=C(\C(=O)O)C(NCc1ccc(N)cc1)C1CCCCC1 (configuration not stated) |  |  | 2100 |  | 830
C/C=C(\C(=O)NCC(=O)O)C(C)NCc1ccc(N)cc1 (configuration not stated) | Active | Active | 9800 |  | 120
CC1=C(C(=O)NCc2ccc(N)cc2)C(C(C)C)N(C(=O)CC(=O)O)O1 (configuration not stated) |  |  | 1050 |  | 8800
H-GRGDTP-OH |  |  | 930 |  | 0.62

The next compounds have a lower IC50 (Integrin alpha-5/beta-1 [3]) than those just listed; values first:

inhibition (Integrin alpha-V/beta-3 [1]) | inhibition (Integrin alpha-V/beta-3 [2]) | IC50 (Integrin alpha-5/beta-1 [3]) [nM] | inhibition (Integrin alpha-5/beta-1 [4]) | IC50 (Integrin alpha-V/beta-3 [5]) [nM] | Compound
Active | Active | 170 | Active | 270 | C/C=C(\C(=O)NCC(=O)O)C(NCc1ccc(NC(=O)CN)cc1)C(C)C (configuration not stated)
 |  | 220 |  | 2000 | C/C=C(\C(=O)NCC(=O)O)C(NCc1ccc(N)cc1)C(C)C (configuration not stated)
 |  | 19 |  | > 100000 | C/C=C(\C(=O)O)C(C)NCc1ccc(N)cc1 (configuration not stated)
 |  | 57 |  | 71 | CCCN(C(=O)CC(=O)O)C1=C(C)CC(c2ccccc2)N([C@@H](C)c2ccc(N)cc2)C1=O (some centres not stated)
